In data set [1] the test system is MDCK1. Briefly: Inhibition of calcium oxalate monohydrate crystal binding to MDCK1 cell surface at 10 uM preincubated for 3 hrs followed by calcium oxalate monohydrate crystal addition measured after 30 mins by phase contrast microscopy. Format: functional, cell-based. The note with it: Canis lupus familiaris. Summed up: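 MDCKI cells (5×10^5 per well) cultured 24 h in complete medium, pretreated 3 h with 0, 1 or 10 μM, washed with PBS, then exposed 30 min to COM crystals (100 μg/mL medium). Unbound crystals removed by five washes with plain DMEM. Adherent crystals counted by phase-contrast microscopy in 15 random high-power fields per well.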

Data set [2] in a line: Cytotoxicity against MDCK1 cells assessed as decrease in cell viability after 24 hrs by MTT assay. The class given is cell-based. The note with it: Canis lupus familiaris, MDCK1, 24 h. Summed up:
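MDCKI cells seeded at 1×10^4 per well, exposed 24 h to 0, 5, 10, 25, 50 μM (in DMSO/PBS). MTT (5 mg/mL working solution) added for 3 h at 37°C, then stop solution; OD read at 570 nm. Viability expressed as percent of untreated control after blank subtraction; IC50 reported. Means ± S.D. of three independent experiments.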
(Formazan colour is commonly taken as a measure of viable cells.)

Data set [3] is described as follows: Antioxidant activity assessed as DPPH radical scavenging activity incubated in dark for 20 mins. Format: functional. In a few lines: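 Compound stock 1 mM in DMSO; 2–20 μL portions made up to 40 μL with DMSO and added to 1.96 mL of 0.1 mM DPPH. Held at RT for 20 min in the dark, then absorbance read at 517 nm. DPPH alone served as control. % radical scavenging = (control − test)/control × 100.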
Background: The DPPH test is a chemical assay of radical scavenging.

The subject of data set [4] is Drosophila melanogaster. Briefly: Inhibition of calcium oxalate crystallization in Oregon R Drosophila melanogaster malpighian tubule model at 100 uM preincubated with test compound alone for 20 mins followed by addition of calcium oxalate along with test compound measured after 1 hr by DIC microscopy. Format: functional. In a few lines:
(§1)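 Malpighian tubules dissected from wild-type Oregon R female flies. Tubules preincubated in iPBS with 100 μM for 20 min, then given 100 μM plus Na-oxalate for 1 h, with solutions renewed every 15 min. Controls received oxalate alone. The first 600 μm of anterior tubule imaged by DIC birefringence. Crystal number and area measured with ImageJ. n=12 per group; means ± SE.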

Data set [5] deals with MDCK1. Description: Increase in intracellular AxA1 expression in MDCK1 cells at 50 uM after 3 hrs by laser scanning confocal microscopic method. Format: functional, cell-based. As to conditions: Canis lupus familiaris. In a few lines: (§2)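 MDCKI cells grown overnight on collagen-coated chamber slides and treated ± 50 μM for 3 h. Fixed in 4% paraformaldehyde. Intracellular staining done with 0.2% Triton permeabilization; surface staining done without permeabilization. Rabbit anti-annexin A1 applied overnight at 4°C, then Alexa Fluor 488 anti-rabbit secondary. Nuclei counterstained with TOTO-3. Imaged by confocal microscopy, 63× oil objective.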

The nature of data set [6]: Inhibition of AxA1 expression in MDCK1 cell surface at 50 uM after 3 hrs by laser scanning confocal microscopic method relative to control. The class given is functional. As to conditions: Canis lupus familiaris, MDCK1, 3 h. Summed up:
as §2

The nature of data set [7]: Effect on total alpha-enolase expression in MDCK1 cells at 50 uM after 3 hrs by Western blot method. The class given is ADME, cell-based, Canis lupus familiaris. The note with it: dog, mdck1, 3 h. Summed up:
(§3)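 MDCKI cells seeded at 5×10^5 per well and treated with 50 μM for 3 h. Cytosolic fraction extracted with PIPES/EDTA/0.02% digitonin buffer for 10 min at 4°C. Membrane fraction taken from the pellet in SDS/Tris pH 6.8 buffer. Whole lysate prepared separately. 30 μg protein per lane on 7.5% gel; blots probed for annexin A1, HSP90 and α-enolase, with β-actin as loading control. Bands read by ECL densitometry. Mean ± SEM, n=3.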

The nature of data set [8]: Effect on total AxA1 expression in MDCK1 cells at 50 uM after 3 hrs by Western blot method. The note with it: dog, mdck1, 3 h. The class given is ADME, cell-based, Canis lupus familiaris. In a few lines:
as §3

The test system of data set [9] is MDCK1. Briefly: Upregulation of alpha-enolase expression in cytosolic fractions of MDCK1 cells at 50 uM after 3 hrs by Western blot method. As to conditions: Canis lupus familiaris. Format: functional, cell-based. Summed up:
as §3
A general note: Immunoblotting shows a protein as a band on a membrane.

Data set [10] relates to MDCK1. Briefly: Upregulation of HSP90 expression in cytosolic fractions of MDCK1 cells at 50 uM after 3 hrs by Western blot method. The note with it: Canis lupus familiaris. Format: functional, cell-based. Summed up:
as §3

Data set [11] deals with MDCK1. Briefly: Downregulation of alpha-enolase expression in membrane fractions of MDCK1 cells at 50 uM after 3 hrs by Western blot method. The class given is functional, cell-based. As to conditions: Canis lupus familiaris. In a few lines: as §3
Data set [12] relates to MDCK1. Description: Upregulation of AxA1 expression in cytosolic fractions of MDCK1 cells at 50 uM after 3 hrs by Western blot method. The note with it: Canis lupus familiaris. Format: functional, cell-based. In a few lines:
as §3

In data set [13] the test system is MDCK1. Description: Downregulation of AxA1 expression in membrane fractions of MDCK1 cells at 50 uM after 3 hrs by Western blot method. The class given is functional, cell-based. The note with it: Canis lupus familiaris. In a few lines:
as §3

Data set [14] has as its system MDCK1. Briefly: Downregulation of HSP90 expression in membrane fractions of MDCK1 cells at 50 uM after 3 hrs by Western blot method. The class given is functional, cell-based. As to conditions: Canis lupus familiaris. In a few lines:
as §3

Data set [15] is described as follows: Inhibition of cell surface associated calcium oxalate monohydrate crystal levels in MDCK1 cells preincubated for 3 to 6 hrs followed by calcium oxalate monohydrate crystal addition measured after 30 mins by phase contrast microscopy relative to control. Format: functional, Canis lupus familiaris. In a few lines: (§4)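 MDCKI cells seeded at 5×10^5 per well and cultured for 24 h. Pretreated at 0–50 μM for 3 h (concentration series), or at 25 or 50 μM for 1, 3 or 6 h (time course). Cells then washed and exposed to COM crystals (100 μg/mL) for 30 min, followed by five washes with plain medium. Adherent crystals counted by phase-contrast microscopy in 15 random high-power fields, ×400.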

A short description of data set [16]: Effect on total HSP90 expression in MDCK1 cells at 50 uM after 3 hrs by Western blot method. Format: ADME, cell-based, Canis lupus familiaris. As to conditions: dog, mdck1, 3 h. In a few lines: as §3
Data set [17] has as its system MDCK1. Briefly: Inhibition of calcium oxalate monohydrate crystal binding to MDCK1 cell surface preincubated for 3 hrs followed by calcium oxalate monohydrate crystal addition measured after 30 mins by phase contrast microscopy. The note with it: Canis lupus familiaris. Format: functional, cell-based. Summed up: as §4
Data set [18] in a line: Cytotoxicity against MDCK1 cells assessed as decrease in cell viability up to 155 +/- 4 uM after 24 hrs by MTT assay. Format: cell-based, Canis lupus familiaris. As to conditions: dog, mdck1, 24 h.
Data set [19] deals with Drosophila melanogaster. Description: Inhibition of calcium oxalate crystal size in Oregon R Drosophila melanogaster malpighian tubule model at 100 uM preincubated with test compound alone for 20 mins followed by addition of calcium oxalate along with test compound measured after 1 hr by DIC microscopy. Format: functional. In a few lines:
as §1

Data set [20] relates to Drosophila melanogaster. Description: Inhibition of total calcium oxalate crystal area in Oregon R Drosophila melanogaster malpighian tubule model at 100 uM preincubated with test compound alone for 20 mins followed by addition of calcium oxalate along with test compound measured after 1 hr by DIC microscopy. The class given is functional. In a few lines:
as §1

The structures appear in SMILES notation. Calls of active or inactive are those of the source. The calls are words filed in the database; no cut-off is given here.

For the molecule `O=C(O)c1cc(O)c(O)c(O)c1` [GALLIC ACID], in data set [1], the inhibition – broadly, the percentage by which the read-out fell short of the control – is “Active”. In addition, the IC50 (in general, the concentration that inhibits the measured activity by half) in data set [2] came out at 34 µM. In addition, in [3], the EC50 (usually the concentration needed to bring the measured effect to its halfway point) came out at 3 µM.

Turning to `COC(=O)[C@]1(O)C[C@@H](O)[C@@H](O)[C@H](O)C1`, the IC50 in [2] was 120 µM. For the same molecule, the result in [3] was inactive.

For the molecule `COC(=O)[C@]1(O)C[C@@H](OC(=O)c2cc(O)c(O)c(O)c2)[C@@H](OC(=O)c2cc(O)c(O)c(O)c2)[C@H](OC(=O)c2cc(O)c(O)c(O)c2)C1`, the inhibition entry in data set [4], in data set [19] and in [20] was “Active” each time. The result in [5], in [9], in data set [10], in data set [11], in data set [12] and in [13] was Active. In addition, the result in data set [14] was Active. In [6], this molecule yielded an inhibition at 50 µM of 50%. Also, the Activity entry in data set [7], in data set [8], in [16] and in [18] was “Non-Toxic” in each case. The “inhibition (INH)” value in data set [15] was determined as 50%. The inhibition result in data set [17] is “Dose-dependent effect”. In data set [3], the EC50 came out at 11 µM.

For the molecule `O=C1O[C@H]([C@@H](O)CO)C(O)=C1O` [ASCORBIC ACID], the EC50 in data set [3] was determined as 45 µM.

Values taken from ChEMBL document CHEMBL4043284, “The Synthesized Plant Metabolite 3,4,5-Tri-O-Galloylquinic Acid Methyl Ester Inhibits Calcium Oxalate Crystal Growth in a Drosophila Model, Downregulates Renal Cell Surface Annexin A1 Expression, and Decreases Crystal Adhesion to Cells” (J Med Chem, 2018).
